Data reported in ChEMBL document CHEMBL1122777, “Effect of tellurium position on the myocardial uptake of radioiodinated 18-iodotellura-17-octadecenoic acid analogues” (1984).

How the values were obtained:
Rattus norvegicus [1] = assay: Heart uptake after 4 hr was determined in female Fischer rats after [125I]-labeled compound complexed with bovine serum albumin was injected intravenously; assay type: functional
In short: (§1)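 Female Fischer 344 rats (fed ad libitum) under ether anaesthesia received the ¹²⁵I fatty acid in a lateral tail vein. Dose was ~3.8–4.8 μCi per rat (sp act ~125–240 mCi/mmol), given in 0.5 mL 6% bovine albumin (final ethanol 10%) after filtration. Four rats per time point were used. Tissue radioactivity is % injected dose/g, mean with range, calculated against standards of the injected solution.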

Rattus norvegicus [2] = assay: Kidney uptake after 30 min was determined in female Fischer rats after [125I]-labeled compound complexed with bovine serum albumin was injected intravenously; assay type: functional; in short: as §1
Rattus norvegicus [3] = assay: Thyroid uptake after 2 hr was determined in female Fischer rats after [125I]-labeled compound complexed with bovine serum albumin was injected intravenously; assay type: functional
In short: (§2)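 Female Fischer 344 rats with free access to food and water. The 125I-labelled fatty acid (~3.8–4.8 μCi; sp act. ~125–240 mCi/mmol) was complexed with 6% bovine serum albumin (10% final ethanol), filtered, and 0.5 mL was injected via a lateral tail vein under ether anaesthesia. Four rats per time point. Values are mean % injected dose/g, calculated against injectate standards. Thyroid weight was taken as 7.5 mg/100 g body weight.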

Rattus norvegicus [4] = assay: Kidney uptake after 60 min was determined in female Fischer rats after [125I]-labeled compound complexed with bovine serum albumin was injected intravenously; assay type: functional; in short: as §1
Rattus norvegicus [5] = assay: Lungs uptake after 5 min was determined in female Fischer rats after [125I]-labeled compound complexed with bovine serum albumin was injected intravenously; assay type: functional; in short: as §1
Rattus norvegicus [6] = assay: Heart uptake after 3 day was determined in female Fischer rats after [125I]-labeled compound complexed with bovine serum albumin was injected intravenously; assay type: functional; in short: as §1
[7] = Ratio of heart to blood uptake after 240 min was determined in female Fischer rats after [125I]-labeled compound complexed with bovine serum albumin was injected intravenously; assay type: functional
In short: (§3)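 Female Fischer 344 rats (food and water ad libitum) given the 125I-labelled fatty acid in 6% bovine albumin with 10% final ethanol, filtered, 0.5 mL into a lateral tail vein under ether anaesthesia. Four rats per time point. Tissue activity expressed as % injected dose/g against assayed injectate standards. Mean heart/tissue ratios were calculated from mean %ID/g values.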

Rattus norvegicus [8] = assay: Kidney uptake after 5 min was determined in female Fischer rats after [125I]-labeled compound complexed with bovine serum albumin was injected intravenously; assay type: functional; in short: as §1
Rattus norvegicus [9] = assay: Kidney uptake after 2 hr was determined in female Fischer rats after [125I]-labeled compound complexed with bovine serum albumin was injected intravenously; assay type: functional; in short: as §1
[10] = Ratio of heart to kidneys uptake after 60 min was determined in female Fischer rats after [125I]-labeled compound complexed with bovine serum albumin was injected intravenously; assay type: functional, Heart/Kidney; in short: as §3
Rattus norvegicus [11] = assay: Heart uptake after 60 min was determined in female Fischer rats after [125I]-labeled compound complexed with bovine serum albumin was injected intravenously; assay type: functional; in short: as §1
Rattus norvegicus [12] = assay: Thyroid uptake after 30 min was determined in female Fischer rats after [125I]-labeled compound complexed with bovine serum albumin was injected intravenously; assay type: functional; in short: as §2
Rattus norvegicus [13] = assay: Kidney uptake after 3 days was determined in female Fischer rats after [125I]-labeled compound complexed with bovine serum albumin was injected intravenously; assay type: functional; in short: as §1
Rattus norvegicus [14] = assay: Liver uptake after 3 day was determined in female Fischer rats after [125I]-labeled compound complexed with bovine serum albumin was injected intravenously; assay type: functional; in short: as §1
Rattus norvegicus [15] = assay: Kidney uptake after 1 day was determined in female Fischer rats after [125I]-labeled compound complexed with bovine serum albumin was injected intravenously; assay type: functional; in short: as §1
Rattus norvegicus [16] = assay: Blood uptake after 1 day was determined in female Fischer rats after [125I]-labeled compound complexed with bovine serum albumin was injected intravenously; assay type: functional; in short: as §1
Rattus norvegicus [17] = assay: Heart uptake after 5 min was determined in female Fischer rats after [125I]-labeled compound complexed with bovine serum albumin was injected intravenously; assay type: functional; in short: as §1
Rattus norvegicus [18] = assay: Blood uptake after 2 hr was determined in female Fischer rats after [125I]-labeled compound complexed with bovine serum albumin was injected intravenously; assay type: functional; in short: as §1
Rattus norvegicus [19] = assay: Kidney uptake after 4 hr was determined in female Fischer rats after [125I]-labeled compound complexed with bovine serum albumin was injected intravenously; assay type: functional; in short: as §1
Rattus norvegicus [20] = assay: Thyroid uptake after 3 days was determined in female Fischer rats after [125I]-labeled compound complexed with bovine serum albumin was injected intravenously; assay type: functional; in short: as §2
Rattus norvegicus [21] = assay: Blood uptake after 3 day was determined in female Fischer rats after [125I]-labeled compound complexed with bovine serum albumin was injected intravenously; assay type: functional; in short: as §1
Rattus norvegicus [22] = assay: Kidneys uptake after 3 days was determined in female Fischer rats after [125I]-labeled compound complexed with bovine serum albumin was injected intravenously; assay type: functional; in short: as §1
Rattus norvegicus [23] = assay: Liver uptake after 3 days was determined in female Fischer rats after [125I]-labeled compound complexed with bovine serum albumin was injected intravenously; assay type: functional; in short: as §1
Rattus norvegicus [24] = assay: Kidneys uptake after 30 min was determined in female Fischer rats after [125I]-labeled compound complexed with bovine serum albumin was injected intravenously; assay type: functional; in short: as §1
Rattus norvegicus [25] = assay: Kidneys uptake after 2 hr was determined in female Fischer rats after [125I]-labeled compound complexed with bovine serum albumin was injected intravenously; assay type: functional; in short: as §1
Rattus norvegicus [26] = assay: Heart uptake after 3 days was determined in female Fischer rats after [125I]-labeled compound complexed with bovine serum albumin was injected intravenously; assay type: functional; in short: as §1
Rattus norvegicus [27] = assay: Kidneys uptake after 1 day was determined in female Fischer rats after [125I]-labeled compound complexed with bovine serum albumin was injected intravenously; assay type: functional; in short: as §1
Rattus norvegicus [28] = assay: Kidneys uptake after 5 min was determined in female Fischer rats after [125I]-labeled compound complexed with bovine serum albumin was injected intravenously; assay type: functional; in short: as §1
Rattus norvegicus [29] = assay: Kidneys uptake after 60 min was determined in female Fischer rats after [125I]-labeled compound complexed with bovine serum albumin was injected intravenously; assay type: functional; in short: as §1
Rattus norvegicus [30] = assay: Kidneys uptake after 4 hr was determined in female Fischer rats after [125I]-labeled compound complexed with bovine serum albumin was injected intravenously; assay type: functional; in short: as §1
Rattus norvegicus [31] = assay: Blood uptake after 3 days was determined in female Fischer rats after [125I]-labeled compound complexed with bovine serum albumin was injected intravenously; assay type: functional; in short: as §1

Structure (SMILES) | Injected dose/g (Rattus norvegicus [1]) | Injected dose/g (Rattus norvegicus [3]) | Injected dose/g (Rattus norvegicus [5]) | Ratio [7] | Ratio [10] | Injected dose/g (Rattus norvegicus [11]) | Injected dose/g (Rattus norvegicus [12]) | Injected dose/g (Rattus norvegicus [16]) | Injected dose/g (Rattus norvegicus [17]) | Injected dose/g (Rattus norvegicus [18]) | Injected dose/g (Rattus norvegicus [20]) | other results
O=C(O)CCCCCCC[Te]CCCCCCC/C=C/I | 3.51% | 38.5% | 1.63% | 4 | 3.4 | 5.17% | 15% | 0.46% | 4.83% | 0.44% | 267% | Injected dose/g (Rattus norvegicus [2]): 1.38%; Injected dose/g (Rattus norvegicus [4]): 1.52%; Injected dose/g (Rattus norvegicus [6]): 0.28%; Injected dose/g (Rattus norvegicus [8]): 1.58%; Injected dose/g (Rattus norvegicus [9]): 1.27%; Injected dose/g (Rattus norvegicus [13]): 0.22%; Injected dose/g (Rattus norvegicus [14]): 0.64%; Injected dose/g (Rattus norvegicus [15]): 0.59%; Injected dose/g (Rattus norvegicus [19]): 1.19%; Injected dose/g (Rattus norvegicus [21]): 0.21%
O=C(O)CCCCCCCCC[Te]CCCCC/C=C/I | 2.44% | 45% | 2.49% | 2 | 1 | 3.63% | 29% | 0.62% | 3.09% | 0.81% | 227% | Injected dose/g (Rattus norvegicus [22]): 0.21%; Injected dose/g (Rattus norvegicus [23]): 0.19%; Injected dose/g (Rattus norvegicus [24]): 1.85%; Injected dose/g (Rattus norvegicus [25]): 1.51%; Injected dose/g (Rattus norvegicus [26]): 0.34%; Injected dose/g (Rattus norvegicus [27]): 0.62%; Injected dose/g (Rattus norvegicus [28]): 2.22%; Injected dose/g (Rattus norvegicus [29]): 1.92%; Injected dose/g (Rattus norvegicus [30]): 1.42%; Injected dose/g (Rattus norvegicus [31]): 0.34%
